Drawing on the RNAGym collection of RNA variant scans (doi:10.1126/science.aae0568), this text covers yeast fitness for 38 variants.

The labels stand for the following.
B1: tRNA (parent)
chain: GUUCCGUUGGCGUAAUGGUAACGCGUCUCCCUCCUAAGGAGAAGACUGCGGGUUCGAGUCCCGUACGGAACG

Fewer inactive variants are shown than the library holds. Some results are limits rather than exact numbers.

Variants of B1 are the subject of this data set. Put plainly: yeast fitness relative to wild type (ratio to wild type); higher = fitter; tRNA-Arg(CCU), competitive growth, 37 C, YPD. In short, it runs like this:
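Amplicons of the tRNA-Arg(CCU) gene were sequenced, 100-nucleotide paired-end, from the start population and from each end population of a pooled yeast competition. The competition, in six parallel replicates, lasted 24 hours in YPD at 37°C. Fitness relative to wild type was calculated from changes in genotype frequencies. Genotypes had to have ≥ 100 starting reads, and estimates < 0.5 were set to 0.5.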
As for GAUCCGUUGGCGUACUGGUAACGCGUCUCCCUCCUAAGGAGAAGACCGCGGGUUCGAGUCCCGUACGGAACG [U2A A15C U47C], the yeast fitness was no more than 0.5.
For GAUCCGUUGGCGUAGUGGUAACGCGUCUCCCUCCUAUGGAGAAGACUGGGGGUUCGAGUCCCGUACGGAACG [U2A A15G A37U C49G] the value was no more than 0.5.
The same measure for GAUCCGUUGGCGUACUGGUAACGCGUCUCGCUCCUAAGGAGAAGACUGCGGGUUCGAGUCCCGUACCGAACG [U2A A15C C30G G67C]: no more than 0.5; for GAUCCGUUGGCGUGAUGGUAACGCGUCUCCCUCCUAUGGAGAAGACUGCGGGUACGAGUCCCGUACGGAACG [U2A A14G A37U U54A]: no more than 0.5; for GAUCCGUUGGCGUAAUGGUCACGCGUUUCCCUCCUAAGGAGAAGACUGCGGGUUCGACUCCCGUACGGCACG [U2A A20C C27U G58C A69C]: no more than 0.5.
For GAUCCGUUGGCGUUAUGGUAACGCGUCUCCCUCCUAAGGAGAAGACUGCGGGUUCGAGUCCCGUACGGAACG [U2A A14U] the value was 0.682.
Take GAUCCGUUGGCGUACUGGUAACGCGUCUCCCUCCUAAGGAGAAGACUGCGGGUUCGACUCCCGUACGGAACG [U2A A15C G58C]: the yeast fitness is no more than 0.5.
The same measure for GAUCCGUUGGCGUUAUGGUAACGCGUCUGCCUCCUAAGGAGAACACUGCGGGUUCGAGUCCCGUACGGAACG [U2A A14U C29G G44C]: 0.534.
For GAUCCGUUGGCGUCAUGGUAACGCGUCUCUCUCGUAAGGAGAAGUCUGCGGGUUCGAGUCCCGUACGGAACG [U2A A14C C30U C34G A45U] the value was no more than 0.5; for GAUCCGUUGGCGUAAUGGUCACGCGUCUCCCUCCUAGGGAGAAGACUGCGGGUUCGAGUCCCGUACGGAACG [U2A A20C A37G], 0.529.
For GAUCCGUUGGCGUAAUGGUCACGCGUCUCCCUCCUAAGGAGAAGACUGCGGGUUUGAGUCCCGUACGGAACG [U2A A20C C55U] the value was 0.582.
Turning to GAUCCGUUGGCGUAUUGGUAACGCGUCUCCCUCCUAAGGAGAAGACUGCGGGUUCGAGUCCCGUACGGAACG [U2A A15U], the yeast fitness is 0.753.
The same measure for GAUCCGUUGGCGUACUGGUAACGCGUCUCCCUCCUAAGGAGAAGACUGCGGGUUCGAGUCCCGUACGGAACG [U2A A15C]: 0.685; for GAUCCGUUGGCGUCAUGGUAACGCGUCUCUCUCGUAAGGAGAAGACUGCGAGUUCGAGUCCCGUACGGAACG [U2A A14C C30U C34G G51A]: no more than 0.5.
The same measure for GAUCCGUUGGCGUAAUGGUCACGCGUCUCCCUCCUAAGGAGAAGACUCCGGGUUCGAGUCCCGUACCGAACG [U2A A20C G48C G67C]: no more than 0.5; for GAUCCGUUGGCGUAUUCGUAACGCGUCUCCCUCCUAAGGAGAAGACUGCGAGUUCGAGUCCCGUACGGAACG [U2A A15U G17C G51A]: no more than 0.5.
For GAUCCGUUGGCGUAAUGGUCACGCGUCUCCCUCCUAAGGAGAAGACUGCGGGUUCGAGUCCCGUACGGAACG [U2A A20C] the value was 0.928; for GAUCCGUUGGCGUAAUGGUGACGCGUCUCCCUCCUAAGGAGAAGACUGCGGGUUCGAGUCCCGUACGGAACG [U2A A20G], 0.838.
As to GAUCCGUUGGCGUAUUGGUAACGCGUCUCCCUCAUAAGCCGAAGACUGCGGGUUCCAGUCGGGUACGCAACG [U2A A15U C34A G39C A40C G56C C61G C62G G68C], the yeast fitness is no more than 0.5.
For GAUCCGUUGGCGUAGUGGUAACGCGUCUUCCUCCUAAGGAAAAGACUGCGGGUUCGAGUCCCGUACGGAACG [U2A A15G C29U G41A] the value was no more than 0.5; for GAUCCGUUGGCGUAUUGGUAACGCGUUUCACUCCUAAGGACAAGACUGAGGGUUGGAGUCACGUACGGAACG [U2A A15U C27U C30A G41C C49A C55G C61A], no more than 0.5; for GAUCCGUUGGCGUAAUGGUCACGCGUCUCCCUCCUAAGGAGAAGACUGCGGGUUCGAGUCCCGUACGGCACG [U2A A20C A69C], 0.78.
On to GAUCCGUUGGCGUCAUGGUAACGCGUCUCCCUCCUAAGGAGAAGACUGCAGGUUCGAGUCCCCUACGGAACG [U2A A14C G50A G63C], for which the yeast fitness is no more than 0.5.
The same measure for GAUCCGUUGGCGUAAUGGUGACGCGUCUCCCUCCUAAGGAGAAGACUGCGGGUUCGAGUCCCGUACGGCACG [U2A A20G A69C]: 0.688.
For GAUCCGUUGGCGUGAUGGUAACGCCUCUCCCUCCUAAGGAGAAGACCCCGGGUUCGAGUCCCGUACGGAACG [U2A A14G G25C U47C G48C] the value was 0.573.
For GAUCCGUUGGCGUUAUGGUAGCGCGUCUCCCUCCUAAGGAGAAGAGUGCGGGUUCGUGUCCCGUAUGGAACG [U2A A14U A21G C46G A57U C66U] the value was 0.56.
Take GAUCCGUUGGCGUAGUGGUAACGCGUCUCCGUCCUAAGGUGAAGACUGCGGGUUCGAGUGCCGUACAGAACG [U2A A15G C31G A40U C60G G67A]: the yeast fitness is no more than 0.5.
For GAUCCGUUGGCGUCAUGGUAACGCGUCUCCCUCCUAAGGAGAAGACUCCGGGUUCGAGUCCCGUACGGAACG [U2A A14C G48C] the value was no more than 0.5.
Regarding GAUCCGUUGGCGUCAUGGUAACGCGUCUCUCUCGUAAGGAGAAGACUGCGGGUUCGAGUCCCGUACGGAACG [U2A A14C C30U C34G], the yeast fitness was no more than 0.5.
The same measure for GAUCCGUUGGCGUAAUGGUCACGCGUCUCCCUCCUAAGGGGAAGACUGCGGGUUCGAGUCCCGUACGGAACG [U2A A20C A40G]: 0.633; for GAUCCGUUGGCGUGAUGGUAAGGCGUCUCGCUCCUAAGGAGAAGACAGCGGGUUCGAGUCCCGUACGGAACG [U2A A14G C22G C30G U47A]: no more than 0.5.
For the variant GAUCCGUUGGCGUUAUGGUAACGUGUCUCCCGCCUAAGGAGAAGACUGCGGGUUCGAGUCCCGUACGGAACG [U2A A14U C24U U32G], the yeast fitness was 0.672.
For GAUCCGUUGGCGUAAUGGUCACGCGUCUCCCUCCUAAGGAGAAGACUGCGGGUUCGAGUCCCGUACGUAACG [U2A A20C G68U] the value was 1.01; for GAUCCGUUGGCGUCAUGGUGACGCGUCUCCCUCCUGAGGAGAAGACUGCGGGUUUGAGUCCCGUACGCAACG [U2A A14C A20G A36G C55U G68C], 0.595; for GAUCCGUUGGCGUACUGGUAACGCGUCUCGCUCCUAAGGAGAAGACUGCGGGUUCGAGUCCCGUACGGAACG [U2A A15C C30G], no more than 0.5.
As for GAUCCGUUGGCGUACUGGUAACGCGUCUCCCUCCUAAGGAGAAGACUGCGGGUUCGAGUCCCGUACGGCACG [U2A A15C A69C], the yeast fitness is no more than 0.5.
For GAUCCGUUGGCGUAAUGGUGACGGGUCUCGCUCCUAAGGAGAAGACUGCGGGUUCGAGUCCCGUACGGAACG [U2A A20G C24G C30G] the value was no more than 0.5; for GAUCCGUUGGCGUUAUGGUAACGCGUCUCCCUCCUAAGGAGAAGAUUGCGGGUUCGAGUCCCGUACGGAACG [U2A A14U C46U], 0.595.
